Measured values collected from several papers.
Compare with care: the assays were run in different laboratories.
ABL1: Tyrosine-protein kinase ABL1 (ABL1, Homo sapiens, UniProt P00519)
ABL1 phosphorylated: Tyrosine-protein kinase ABL1, phosphorylated (ABL1, Homo sapiens, UniProt P00519)

Structure (SMILES)	target	effect on	mode	technique	concentration	endpoint	result
C#Cc1n[nH]c2c(-c3cn(C(C)c4ccccn4)c(=O)[nH]c3=O)cc(F)cc12 (centres unmarked)	ABL1	enzyme activity	inhibitor	–	1 µM	inhibition	-8.5%
Cc1nn(C)cc1-c1nc2c(N3CCN(Cc4ccc(Cl)cc4)CC3)c(Cl)cnc2[nH]1	ABL1 phosphorylated	binding	–	competition with immobilised ligand	1 µM	remaining binding	100%
Nc1ncc(-c2nc(N3CCOCC3)nc(N3CCOCC3)n2)c(C(F)F)n1	Tyrosine-protein kinase ABL1, non-phosphorylated (ABL1, Homo sapiens, UniProt P00519, T315I)	binding	–	competition with immobilised ligand	10 µM	remaining binding	89%
Cn1cc(-c2cc(F)cc(N3CCn4c(cc5c4CCCC5)C3=O)c2CO)cc(Nc2ccc(N3CCN(C4COC4)CC3)cn2)c1=O	ABL1	enzyme activity	inhibitor	–	0.1 µM	inhibition	-1%
N#CC1(c2ccccn2)CCN(Cc2cc(C(=O)O)c(=O)n3ccccc23)CC1	Tyrosine-protein kinase ABL1, phosphorylated (ABL1, Homo sapiens, UniProt P00519, F317L)	cell-free assay	–	competition with immobilised ligand	1 µM	remaining binding	84%
Cc1ncc(C)n2nc(/C=C/c3nc(N4CCCC4)cc(N4CCOCC4)n3)nc12	ABL1	enzyme activity	inhibitor	–	10 µM	inhibition	14%
Cn1cncc1[C@](O)(COc1ccc(C#N)cc1-c1ccc(OC(F)(F)F)cc1)c1ccc(C#N)cc1	ABL1 phosphorylated	cell-free assay	–	competition with immobilised ligand	1 µM	remaining binding	100%
CC(C)(C)c1cc(C=C(C#N)C#N)cc(Br)c1O	ABL1	enzyme activity	inhibitor	–	0.5 µM	remaining activity	59.8%
